Data from ChEMBL document CHEMBL2434891, “Design, synthesis, and in vitro cancer cell growth inhibition evaluation and antimalarial testing of trioxanes installed in cyclic 2-enoate substructures” (Eur J Med Chem, 2013).

Experiments:
[1] = tested on: MDA-MB-231; experiment: Cytotoxicity against human MDA-MB-231 cells after 72 hrs by SRB assay; type: functional; settings: MDA-MB-231, 72 h
[2] = tested on: HCT-15; experiment: Cytotoxicity against human HCT15 cells after 72 hrs by SRB assay; type: functional; settings: HCT-15, 72 h
[3] = Cytotoxicity against human RXF631L cells after 72 hrs by SRB assay; type: functional; settings: RXF 631, 72 h
[4] = tested on: SNB-78; experiment: Cytotoxicity against human SNB78 cells after 72 hrs by SRB assay; type: functional; settings: SNB-78, 72 h
[5] = tested on: SNB-75; experiment: Cytotoxicity against human SNB75 cells after 72 hrs by SRB assay; type: functional; settings: SNB-75, 72 h
[6] = tested on: MKN-74; experiment: Cytotoxicity against human MKN74 cells after 72 hrs by SRB assay; type: functional; settings: MKN-74, 72 h
[7] = tested on: NCI-H522; experiment: Cytotoxicity against human NCI-H522 cells after 72 hrs by SRB assay; type: functional; settings: NCI-H522, 72 h
[8] = tested on: DU-145; experiment: Cytotoxicity against human DU145 cells after 72 hrs by SRB assay; type: functional; settings: DU-145, 72 h
[9] = tested on: PC-3; experiment: Cytotoxicity against human PC3 cells after 72 hrs by SRB assay; type: functional; settings: PC-3, 72 h
[10] = Cytotoxicity against human HBC5 cells after 72 hrs by SRB assay; type: functional; settings: HBC5, 72 h
[11] = tested on: HCT-116; experiment: Cytotoxicity against human HCT116 cells after 72 hrs by SRB assay; type: functional, cell-based; settings: HCT-116, 72 h
Summary of the method: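 Adherent cells grown at 37 °C and 5% CO2. Seeded at 1×10^4/well 24 h before dosing, then 72 h at 10–0.01 µg/mL final. Fixed with cold 50% TCA, stained with 0.4% SRB, dye extracted in 10 mM Tris, read at 540 nm.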

[12] = tested on: NCI-H226; experiment: Cytotoxicity against human NCI-H226 cells after 72 hrs by SRB assay; type: functional; settings: NCI-H226, 72 h
[13] = Cytotoxicity against human HBC4 cells after 72 hrs by SRB assay; type: functional; settings: HBC4, 72 h
[14] = tested on: St-4; experiment: Cytotoxicity against human St-4 cells after 72 hrs by SRB assay; type: functional; settings: St-4, 72 h
[15] = tested on: ACHN; experiment: Cytotoxicity against human ACHN cells after 72 hrs by SRB assay; type: functional
[16] = tested on: U-251; experiment: Cytotoxicity against human U251 cells after 72 hrs by SRB assay; type: functional; settings: U-251, 72 h
[17] = tested on: SK-OV-3; experiment: Cytotoxicity against human SKOV3 cells after 72 hrs by SRB assay; type: functional; settings: SK-OV-3, 72 h
[18] = tested on: DMS-114; experiment: Cytotoxicity against human DMS114 cells after 72 hrs by SRB assay; type: functional; settings: DMS-114, 72 h
[19] = tested on: LOX IMVI; experiment: Cytotoxicity against human LOXIMVI cells after 72 hrs by SRB assay; type: functional
[20] = tested on: MKN-45; experiment: Cytotoxicity against human MKN45 cells after 72 hrs by SRB assay; type: functional; settings: MKN-45, 72 h
[21] = tested on: MKN-28; experiment: Cytotoxicity against human MKN28 cells after 72 hrs by SRB assay; type: functional; settings: MKN-28, 72 h
[22] = tested on: OVCAR-3; experiment: Cytotoxicity against human OVCAR3 cells after 72 hrs by SRB assay; type: functional; settings: OVCAR-3, 72 h
[23] = tested on: SF-268; experiment: Cytotoxicity against human SF268 cells after 72 hrs by SRB assay; type: functional; settings: SF-268, 72 h
[24] = tested on: NCI-H23; experiment: Cytotoxicity against human NCI-H23 cells after 72 hrs by SRB assay; type: functional; settings: NCI-H23, 72 h
[25] = tested on: NCI-H460; experiment: Cytotoxicity against human NCI-H460 cells after 72 hrs by SRB assay; type: functional; settings: NCI-H460, 72 h
[26] = Cytotoxicity against human MKN1 cells after 72 hrs by SRB assay; type: functional; settings: MKN-1, 72 h
[27] = tested on: DMS-273; experiment: Cytotoxicity against human DMS273 cells after 72 hrs by SRB assay; type: functional; settings: DMS-273, 72 h
[28] = Cytotoxicity against human BSY1 cells after 72 hrs by SRB assay; type: functional; settings: BSY-1, 72 h
[29] = read-out: LC50 (the source's name)
[30] = read-out: pLC50 (the source's name) (converted)

COc1ccc(C2O[C@]34CC(c5cccc(Cl)c5)OC(=O)C3=C[C@@]2(C)OO4)cc1 (stereo partly specified)
TGI [1]: 26 µM | GI50 ([1]; read-out: GI50): 12 µM | CC50 [1, 29]: 58 µM | GI50 ([1]; read-out: pGI50 (converted)): 5.37 µM | CC50 [1, 30]: 51.3 µM | TGI [2]: 24 µM | GI50 ([2]; read-out: GI50): 4.4 µM | CC50 [2, 29]: 100 µM | GI50 ([2]; read-out: pGI50 (converted)): 3.72 µM | CC50 ([2]; read-out: pLC50 (converted)): > 100 µM | TGI [3]: 30 µM | GI50 ([3]; read-out: GI50): 16 µM | CC50 [3, 29]: 56 µM | GI50 ([3]; read-out: pGI50 (converted)): 16.6 µM | CC50 [3, 30]: 58.9 µM | TGI [4]: 34 µM | GI50 ([4]; read-out: GI50): 14 µM | CC50 [4, 29]: 84 µM | GI50 ([4]; read-out: pGI50 (converted)): 12.6 µM | CC50 [4, 30]: 91.2 µM | TGI [5]: 28 µM | GI50 ([5]; read-out: GI50): 12 µM | CC50 [5, 29]: 67 µM | GI50 ([5]; read-out: pGI50 (converted)): 12.3 µM | CC50 [5, 30]: 63.1 µM | TGI [6]: 44 µM | GI50 ([6]; read-out: GI50): 15 µM | CC50 [6, 29]: 100 µM | GI50 ([6]; read-out: pGI50 (converted)): 14.1 µM | CC50 [6, 30]: 95.5 µM | TGI [7]: 8.6 µM | GI50 ([7]; read-out: GI50): 2700 nM | CC50 [7, 29]: 100 µM | GI50 ([7]; read-out: pGI50 (converted)): 2000 nM | CC50 [7, 30]: 22.4 µM | TGI [8]: 29 µM | GI50 ([8]; read-out: GI50): 15 µM | CC50 [8, 29]: 54 µM | GI50 ([8]; read-out: pGI50 (converted)): 16.6 µM | CC50 [8, 30]: 56.2 µM | TGI [9]: 28 µM | GI50 ([9]; read-out: GI50): 15 µM | CC50 [9, 29]: 55 µM | GI50 ([9]; read-out: pGI50 (converted)): 13.2 µM | CC50 [9, 30]: 56.2 µM | TGI [10]: 8 µM | GI50 ([10]; read-out: GI50): 2400 nM | CC50 [10, 29]: 44 µM | GI50 ([10]; read-out: pGI50 (converted)): 1950 nM | CC50 [10, 30]: 8.71 µM | IC50 [11]: 7.67 µM | TGI [11]: 20 µM | GI50 ([11]; read-out: GI50): 4.1 µM | CC50 [11, 29]: 100 µM | GI50 ([11]; read-out: pGI50 (converted)): 3.39 µM | CC50 [11, 30]: 70.8 µM | TGI [12]: 48 µM | GI50 ([12]; read-out: GI50): 20 µM | CC50 [12, 29]: 100 µM | GI50 ([12]; read-out: pGI50 (converted)): 17.8 µM | CC50 [12, 30]: 91.2 µM | TGI [13]: 24 µM | GI50 ([13]; read-out: GI50): 11 µM | CC50 [13, 29]: 54 µM | GI50 ([13]; read-out: pGI50 (converted)): 3.72 µM | CC50 [13, 30]: 38 µM | TGI [14]: 47 µM | GI50 ([14]; read-out: GI50): 19 µM | CC50 [14, 29]: 100 µM | GI50 ([14]; read-out: pGI50 (converted)): 17.8 µM | CC50 ([14]; read-out: pLC50 (converted)): > 100 µM | TGI [15]: 29 µM | GI50 ([15]; read-out: GI50): 16 µM | CC50 [15, 29]: 55 µM | GI50 ([15]; read-out: pGI50 (converted)): 15.5 µM | CC50 [15, 30]: 56.2 µM | TGI [16]: 36 µM | GI50 ([16]; read-out: GI50): 18 µM | CC50 [16, 29]: 73 µM | GI50 ([16]; read-out: pGI50 (converted)): 15.8 µM | CC50 [16, 30]: 69.2 µM | TGI [17]: 29 µM | GI50 ([17]; read-out: GI50): 16 µM | CC50 [17, 29]: 54 µM | GI50 ([17]; read-out: pGI50 (converted)): 19.1 µM | CC50 [17, 30]: 58.9 µM | TGI [18]: 36 µM | GI50 ([18]; read-out: GI50): 14 µM | CC50 [18, 29]: 92 µM | GI50 ([18]; read-out: pGI50 (converted)): 4.47 µM | CC50 [18, 30]: 95.5 µM | TGI [19]: 12 µM | GI50 ([19]; read-out: GI50): 3100 nM | CC50 [19, 29]: 60 µM | GI50 ([19]; read-out: pGI50 (converted)): 2040 nM | CC50 [19, 30]: 7.59 µM | TGI [20]: 31 µM | GI50 ([20]; read-out: GI50): 14 µM | CC50 [20, 29]: 68 µM | GI50 ([20]; read-out: pGI50 (converted)): 15.5 µM | CC50 [20, 30]: 57.5 µM | TGI [21]: 40 µM | GI50 ([21]; read-out: GI50): 14 µM | CC50 [21, 29]: 100 µM | GI50 ([21]; read-out: pGI50 (converted)): 11 µM | CC50 ([21]; read-out: pLC50 (converted)): > 100 µM | TGI [22]: 10 µM | GI50 ([22]; read-out: GI50): 3400 nM | CC50 [22, 29]: 42 µM | GI50 ([22]; read-out: pGI50 (converted)): 2450 nM | CC50 [22, 30]: 12.6 µM | TGI [23]: 41 µM | GI50 ([23]; read-out: GI50): 18 µM | CC50 [23, 29]: 94 µM | GI50 ([23]; read-out: pGI50 (converted)): 13.8 µM | CC50 [23, 30]: 91.2 µM | TGI [24]: 40 µM | GI50 ([24]; read-out: GI50): 18 µM | CC50 [24, 29]: 93 µM | GI50 ([24]; read-out: pGI50 (converted)): 16.6 µM | CC50 [24, 30]: 79.4 µM | TGI [25]: 38 µM | GI50 ([25]; read-out: GI50): 19 µM | CC50 [25, 29]: 77 µM | GI50 ([25]; read-out: pGI50 (converted)): 20 µM | CC50 [25, 30]: 81.3 µM | TGI [26]: 17 µM | GI50 ([26]; read-out: GI50): 4.5 µM | CC50 [26, 29]: 49 µM | GI50 ([26]; read-out: pGI50 (converted)): 2.09 µM | CC50 [26, 30]: 9.12 µM | TGI [27]: 31 µM | GI50 ([27]; read-out: GI50): 14 µM | CC50 [27, 29]: 69 µM | GI50 ([27]; read-out: pGI50 (converted)): 10.2 µM | CC50 [27, 30]: 74.1 µM | TGI [28]: 26 µM | GI50 ([28]; read-out: GI50): 12 µM | CC50 [28, 29]: 57 µM | GI50 ([28]; read-out: pGI50 (converted)): 5.01 µM | CC50 [28, 30]: 46.8 µM
